Test results as given in ChEMBL document CHEMBL1123098, “Activity of platinum(II) intercalating agents against murine leukemia L1210” (J Med Chem, 1985).

Test system: L1210
Experiment: Growth inhibition of L1210 murine leukemia cells determined in culture
Format: functional, cell-based, Mus musculus
Summary of the method: (§1)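 L1210 cells were grown in Minimum Essential Medium with 15% fetal calf serum, 2 mM glutamine and gentamycin, at 37 °C without agitation under 5% O2-10% CO2. Drug was diluted in sterile water and added to 5 × 10^4 cells/mL, with water-only controls. Exposure was continuous for 48 h, or in some cases a 2-h pulse followed by 48-h incubation. Cells were Coulter-counted and growth as % of control was plotted against concentration. IC50 is the mean of at least two determinations.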

IC50 [µM]	Substance
43	(1,3-Diamine-2-hydroxypropane) ([2,2']Bipyridinyl)platinum (II) dichloride
9	(1,3-Diaminepropane) ([2,2']Bipyridinyl)platinum (II) dichloride Pentahydrate
5	(1,3-Diamino-2-hydroxypropane)(3,4,7,8-tetramethyl-1,10-phenanthroline)platinum (II) dichloride Dihydrate
14	(1,3-Diaminopropane)(1,10-phenanthroline)-platinum (II) dichloride Dihydrate
1	(1,3-Diaminopropane)(1,10-phenanthroline)-platinum (II) dichloride Monohydrate
> 500	(1,4-Diaminebutane) ([2,2']Bipyridinyl)platinum (II) dichloride
50	(1,4-Diamino-butane)(3,4,7,8-tetramethyl-1,10-phenanthroline)platinum (II) dichloride
110	(1,4-Diaminobutane)(1,10-phenanthroline)-platinum (II) dichloride Monohydrate
5	(1-Thionaphthalato) (2,2':6',2''-terpyridine)platinum (II) dichloride Dihydrate
450	(2,2':6',2''-terpyridine)platinum (II) dichloride Trihydrate
10	(2-methyloxyThiophenolato)(2,2':6',2''-terpyridine)platinum (II) Chloride Trihydrate
32	(4-AmmonioThiophenolato)(2,2':6',2''-terpyridine)platinum (II) dichloride Dihydrate
9	(4-BromoThiophenolato)(2,2':6',2''-terpyridine)platinum (II) Chloride Dihydrate
9	(4-ChloroThiophenolato)(2,2':6',2''-terpyridine)platinum (II)DiChloro Trihydrate
12	(4-methylThiophenolato)(2,2':6',2''-terpyridine)platinum (II) Chloride Dihydrate
9	(4-methyloxyThiophenolato)(2,2':6',2''-terpyridine)platinum (II) Chloride Trihydrate
0.7	(Ethylenediamine)3,4,7,8-tetramethyl-1,10-phenanthroline)platinum (II) dichloride Dihydrate Dihydrate
33	(Ethylenediamine) ([2,2']Bipyridinyl)platinum (II) dichloride Dihydrate
2	(Ethylenediamine)(1,10-phenanthroline)-platinum (II) dichloride Dihydrate
23	DICHLORODIPHENYLPLATINUM TRIHYDRATE

Test system: L1210
Experiment: Growth inhibition of L1210 leukemia was determined in culture
Format: functional, cell-based, Mus musculus
Summary of the method: as §1

IC50 [µM]	Substance
6	(Thiophenolato)(2,2':6',2''-terpyridine)platinum (II) Chloride Monohydrate
